From ChEMBL document CHEMBL2069298, “Putative mycobacterial efflux inhibitors from the seeds of Aframomum melegueta” (J Nat Prod, 2012)
In brackets after ≈: the same amount, converted by molar mass.

Assays:
[1] = tested on: Mycolicibacterium smegmatis; assay: Antimicrobial activity against Mycobacterium smegmatis str. MC2 155 ATCC 700084 incubated for 72 hrs in 7H9 T medium supplemented with 10% Middlebrook ADC enrichment by MTT assay; format: functional; conditions: MC2 155 ATCC 700084, 72 h
Method in brief: (§1)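 M. smegmatis mc2 155 grown on Columbia blood agar with 5% horse blood at 37 °C. Compounds in DMSO, serially diluted in Mueller-Hinton broth or 7H9 T ADC. Inoculum set to McFarland 0.5, then 5 × 10^5 cfu/mL, mixed 1:1 with the dilutions. Read with MTT after 72 h at 37 °C. MIC is the lowest concentration inhibiting growth.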

[2] = tested on: Mycolicibacterium smegmatis; assay: Antimicrobial activity against Mycobacterium smegmatis str. MC2 155 ATCC 700084 incubated for 72 hrs in Mueller-Hinton broth medium by MTT assay; format: functional; conditions: MC2 155 ATCC 700084, 72 h; method in brief: as §1
[3] = tested on: Mycolicibacterium smegmatis MC2 155; assay: Inhibition of Multidrug resistance efflux pump in Mycobacterium smegmatis str. MC2 155 ATCC 700084 assessed as reduction in ethidium bromide MIC presence of test compound at 64 mg/L
Method in brief: (§2)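 Broth dilution in MHB with strain mc2 155 from blood agar. Modulator at half its MHB MIC was included in the medium while the antibiotic or EtBr was serially diluted. Inoculum 5 × 10^5 cfu/mL. MTT read-out after 72 h at 37 °C. Value is the fold change in MIC.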

[4] = tested on: Mycolicibacterium smegmatis MC2 155; assay: Inhibition of Multidrug resistance efflux pump in Mycobacterium smegmatis str. MC2 155 ATCC 700084 assessed as reduction in ciprofloxacin bromide MIC presence of test compound at 64 mg/L; method in brief: as §2
[5] = tested on: Mycolicibacterium smegmatis MC2 155; assay: Inhibition of Multidrug resistance efflux pump in Mycobacterium smegmatis str. MC2 155 ATCC 700084 assessed as fractional inhibitory concentration index in presence of ethidium bromide
Method in brief: (§3)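 Combination testing in MHB broth dilution against mc2 155. Either the modulator or the antibiotic (EtBr or rifampicin) was held in the medium while the partner was serially diluted. 5 × 10^5 cfu/mL inoculum, MTT read-out after 72 h at 37 °C. Fractional inhibitory concentration index derived from the combined MICs.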

[6] = tested on: Mycolicibacterium smegmatis MC2 155; assay: Inhibition of Multidrug resistance efflux pump in Mycobacterium smegmatis str. MC2 155 ATCC 700084 assessed as reduction in ethambutol bromide MIC presence of test compound at 64 mg/L; method in brief: as §2
[7] = tested on: Mycolicibacterium smegmatis MC2 155; assay: Inhibition of Multidrug resistance efflux pump in Mycobacterium smegmatis str. MC2 155 ATCC 700084 assessed as reduction in isoniazid bromide MIC presence of test compound at 64 mg/L; method in brief: as §2
[8] = tested on: Mycolicibacterium smegmatis MC2 155; assay: Inhibition of Multidrug resistance efflux pump in Mycobacterium smegmatis str. MC2 155 ATCC 700084 assessed as reduction in rifampicin bromide MIC presence of test compound at 64 mg/L; method in brief: as §2
[9] = tested on: Mycolicibacterium smegmatis MC2 155; assay: Inhibition of Multidrug resistance efflux pump in Mycobacterium smegmatis str. MC2 155 ATCC 700084 assessed as fractional inhibitory concentration index in presence of rifampicin; method in brief: as §3
[10] = tested on: Mycolicibacterium smegmatis MC2 155; assay: Inhibition of Multidrug resistance efflux pump in Mycobacterium smegmatis str. MC2 155 ATCC 700084 assessed as reduction in ethidium bromide MIC presence of test compound at 16 mg/L; method in brief: as §2
[11] = tested on: Mycolicibacterium smegmatis MC2 155; assay: Inhibition of Multidrug resistance efflux pump in Mycobacterium smegmatis str. MC2 155 ATCC 700084 assessed as reduction in ciprofloxacin bromide MIC presence of test compound at 16 mg/L; method in brief: as §2
[12] = tested on: Mycolicibacterium smegmatis MC2 155; assay: Inhibition of Multidrug resistance efflux pump in Mycobacterium smegmatis str. MC2 155 ATCC 700084 assessed as reduction in ethambutol bromide MIC presence of test compound at 16 mg/L; method in brief: as §2
[13] = tested on: Mycolicibacterium smegmatis MC2 155; assay: Inhibition of Multidrug resistance efflux pump in Mycobacterium smegmatis str. MC2 155 ATCC 700084 assessed as reduction in isoniazid bromide MIC presence of test compound at 16 mg/L; method in brief: as §2
[14] = tested on: Mycolicibacterium smegmatis MC2 155; assay: Inhibition of Multidrug resistance efflux pump in Mycobacterium smegmatis str. MC2 155 ATCC 700084 assessed as reduction in rifampicin bromide MIC presence of test compound at 16 mg/L; method in brief: as §2
[15] = tested on: Mycolicibacterium smegmatis MC2 155; assay: Inhibition of Multidrug resistance efflux pump in Mycobacterium smegmatis str. MC2 155 ATCC 700084 assessed as increase in relative ethidium bromide fluorescence accumulation at 0.5 MIC level by fluorimetric assay (reference value: 6057.1 +/- 508.6 RFU)
Method in brief: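 Cells grown in 7H9 T with 10% ADC at 37 °C. Compounds at half their 7H9 T ADC MIC, with 0.5 mg/L EtBr and 0.4% glucose at 37 °C. Fluorescence tracked in a microtiter plate until steady state. Relative fluorescence is the mean of the last 10 min of four assays, compared with the EtBr-only control.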

[16] = tested on: Mycolicibacterium smegmatis MC2 155; assay: Inhibition of Multidrug resistance efflux pump in Mycobacterium smegmatis str. MC2 155 ATCC 700084 assessed as increase in normalized ethidium bromide fluorescence efflux at 0.5 MIC level by fluorimetric assay (reference value: 0.581 +/- 0.051 ratio)
Method in brief: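 Cells grown in 7H9 T ADC at 37 °C and loaded with 4 mg/L EtBr plus 256 mg/L verapamil. EtBr efflux followed fluorometrically in a microtiter plate with compounds at half their 7H9 T ADC MIC. Normalized fluorescence is the mean of the last 10 min of four assays, compared with the EtBr control.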

[17] = (§4) Inhibition of Multidrug resistance efflux pump in Mycobacterium smegmatis str. MC2 155 ATCC 700084 assessed as increase in normalized ethidium bromide fluorescence efflux at 0.5 MIC level by fluorimetric assay; parameters: species or system Mycolicibacterium smegmatis MC2 155
[18] = tested on: Mycolicibacterium smegmatis MC2 155; assay: Inhibition of Multidrug resistance efflux pump in Mycobacterium smegmatis str. MC2 155 ATCC 700084 assessed as reduction in ethidium bromide MIC presence of test compound at 32 mg/L; method in brief: as §2
[19] = tested on: Mycolicibacterium smegmatis MC2 155; assay: Inhibition of Multidrug resistance efflux pump in Mycobacterium smegmatis str. MC2 155 ATCC 700084 assessed as reduction in ciprofloxacin bromide MIC presence of test compound at 32 mg/L; method in brief: as §2
[20] = tested on: Mycolicibacterium smegmatis MC2 155; assay: Inhibition of Multidrug resistance efflux pump in Mycobacterium smegmatis str. MC2 155 ATCC 700084 assessed as reduction in ethambutol bromide MIC presence of test compound at 32 mg/L; method in brief: as §2
[21] = tested on: Mycolicibacterium smegmatis MC2 155; assay: Inhibition of Multidrug resistance efflux pump in Mycobacterium smegmatis str. MC2 155 ATCC 700084 assessed as reduction in isoniazid bromide MIC presence of test compound at 32 mg/L; method in brief: as §2
[22] = tested on: Mycolicibacterium smegmatis MC2 155; assay: Inhibition of Multidrug resistance efflux pump in Mycobacterium smegmatis str. MC2 155 ATCC 700084 assessed as reduction in rifampicin bromide MIC presence of test compound at 32 mg/L; method in brief: as §2
[23] = tested on: Mycolicibacterium smegmatis MC2 155; assay: as §4

## CCCCC[C@H](O)C[C@H](O)CCc1ccc(O)c(OC)c1
[1]
  MIC: ≥ 128 µg/mL
[2]
  MIC: ≥ 128 µg/mL
[3]
  fold change (FC): 2
[4]
  fold change (FC): 1
[5]
  fractional inhibitory concentration index (FICI): 1
[6]
  fold change (FC): 1
[7]
  fold change (FC): 1
[8]
  fold change (FC): 1
[9]
  fractional inhibitory concentration index (FICI): 2

## CCCCC[C@H](O)CC(=O)CCc1ccc(O)c(OC)c1 [GINGEROL]
[1]
  MIC: ≥ 128 µg/mL
[2]
  MIC: ≥ 128 µg/mL
[3]
  fold change (FC): 2
[4]
  fold change (FC): 1
[5]
  fractional inhibitory concentration index (FICI): 1
[6]
  fold change (FC): 1
[7]
  fold change (FC): 1
[8]
  fold change (FC): 1
[9]
  fractional inhibitory concentration index (FICI): 2

## CCCCCCCC(O)CCc1ccc(O)c(OC)c1 (racemic)
[1]
  MIC: 128 µg/mL (≈ 456 µM)
[2]
  MIC: 32 µg/mL (≈ 114 µM)
[10]
  fold change (FC): 4
[11]
  fold change (FC): 2
[5]
  fractional inhibitory concentration index (FICI): 0.38
[12]
  fold change (FC): 2
[13]
  fold change (FC): 1
[14]
  fold change (FC): 4
[9]
  fractional inhibitory concentration index (FICI): 0.75
[15]
  RFU: 24700
[16]
  Ratio: 0.792
[17]
  IC50: 69.2 µM

## CCCCCCC[C@H](O)CC(=O)CCc1ccc(O)c(OC)c1
[1]
  MIC: ≥ 128 µg/mL
[2]
  MIC: 64 µg/mL (≈ 198 µM)
[18]
  fold change (FC): 8
[19]
  fold change (FC): 2
[5]
  fractional inhibitory concentration index (FICI): 0.19
[20]
  fold change (FC): 2
[21]
  fold change (FC): 2
[22]
  fold change (FC): 2
[9]
  fractional inhibitory concentration index (FICI): 1
[15]
  RFU: 21900
[16]
  Ratio: 0.795
[17]
  IC50: 83.1 µM

## CCCCCC(=O)CC(=O)CCc1ccc(O)c(OC)c1
[1]
  MIC: ≥ 128 µg/mL
[2]
  MIC: 128 µg/mL (≈ 438 µM)
[3]
  fold change (FC): 8
[4]
  fold change (FC): 2
[5]
  fractional inhibitory concentration index (FICI): 0.25
[6]
  fold change (FC): 1
[7]
  fold change (FC): 2
[8]
  fold change (FC): 4
[9]
  fractional inhibitory concentration index (FICI): 0.5
[15]
  RFU: 17800
[16]
  Ratio: 0.789

## CCCCc1ccc(CCc2ccc(O)c(OC)c2)o1
[1]
  MIC: ≥ 128 µg/mL
[2]
  MIC: 32 µg/mL (≈ 117 µM)
[10]
  fold change (FC): 8
[11]
  fold change (FC): 2
[5]
  fractional inhibitory concentration index (FICI): 0.19
[12]
  fold change (FC): 2
[13]
  fold change (FC): 4
[14]
  fold change (FC): 16
[9]
  fractional inhibitory concentration index (FICI): 0.19
[15]
  RFU: 17200
[16]
  Ratio: 0.778

## CCCCCCCC(=O)CCc1ccc(O)c(OC)c1
[1]
  MIC: ≥ 128 µg/mL
[2]
  MIC: 32 µg/mL (≈ 115 µM)
[10]
  fold change (FC): 8
[11]
  fold change (FC): 1
[5]
  fractional inhibitory concentration index (FICI): 0.25
[12]
  fold change (FC): 1
[13]
  fold change (FC): 4
[14]
  fold change (FC): 4
[9]
  fractional inhibitory concentration index (FICI): 0.5
[15]
  RFU: 24600
[16]
  Ratio: 0.793
[17]
  IC50: 63.6 µM
[23]
  inhibition: Dose-dependent effect

## CCCCC[C@H](O)CC(=O)CCc1ccc(OC)c(OC)c1
[1]
  MIC: ≥ 128 µg/mL
[2]
  MIC: ≥ 128 µg/mL
[3]
  fold change (FC): 2
[4]
  fold change (FC): 1
[5]
  fractional inhibitory concentration index (FICI): 0.63
[6]
  fold change (FC): 1
[7]
  fold change (FC): 1
[8]
  fold change (FC): 1
[9]
  fractional inhibitory concentration index (FICI): 2
[15]
  RFU: 11800
[16]
  Ratio: 0.746

## CCCCC[C@H](O)C[C@@H](O)CCc1ccc(O)c(OC)c1
[1]
  MIC: ≥ 128 µg/mL
[2]
  MIC: ≥ 128 µg/mL
[3]
  fold change (FC): 2
[4]
  fold change (FC): 1
[5]
  fractional inhibitory concentration index (FICI): 1
[6]
  fold change (FC): 1
[7]
  fold change (FC): 1
[8]
  fold change (FC): 1
[9]
  fractional inhibitory concentration index (FICI): 2
